Key:
[1] = system: Yellow fever virus; assay: Antiviral activity against Yellow fever virus infected in African green monkey Vero cells assessed as inhibition of virus-induced cytopathicity; type: functional, organism-based
[2] = system: Influenza A virus H3N2; assay: Antiviral activity against Influenza A virus H3N2 infected in MDCK cells assessed as inhibition of virus-induced visual cytopathicity; type: functional, organism-based
[3] = system: Influenza A virus H3N2; assay: Antiviral activity against Influenza A virus H3N2 infected in MDCK cells assessed as inhibition of virus-induced cytopathicity by MTS assay; type: functional, organism-based
[4] = system: Human alphaherpesvirus 3; assay: Antiviral activity against thymidine kinase deficient Varicella-Zoster virus infected in HEL cells assessed as reduction in virus plaque formation; type: functional, organism-based; conditions: Human alphaherpesvirus 3, HEL
[5] = system: Coxsackievirus B4; assay: Antiviral activity against Coxsackie virus B4 infected in African green monkey Vero cells assessed as inhibition of virus-induced cytopathicity; type: functional, organism-based; conditions: Enterovirus B
[6] = Cytotoxicity against African green monkey Vero cells assessed as alteration of cell morphology by microscopic analysis; type: cell-based; conditions: chlorocebus sabaeus
How it was run: (§1)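 The value is the minimal cytotoxic concentration (MCC), the lowest concentration that causes a microscopically visible change in cell morphology. It was read in the same HEL or Vero cell cultures used for the antiviral tests.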

[7] = system: Human coronavirus 229E; assay: Antiviral activity against Human coronavirus 229E infected in HEL cells assessed as inhibition of virus-induced cytopathicity; type: functional, organism-based
[8] = system: Influenza A virus; assay: Antiviral activity against Influenza A virus H1N1 infected in MDCK cells assessed as inhibition of virus-induced cytopathicity by MTS assay; type: functional, organism-based
[9] = Cytotoxicity against MDCK cells assessed as alteration of cell morphology by microscopic analysis; type: cell-based, Canis lupus familiaris; conditions: dog
[10] = system: Human adenovirus 2; assay: Antiviral activity against Adenovirus 2 infected in HEL cells assessed as inhibition of virus-induced cytopathicity; type: functional, organism-based; conditions: Human mastadenovirus C
[11] = system: Respiratory syncytial virus; assay: Antiviral activity against Respiratory syncytial virus infected in human HeLa cells assessed as inhibition of virus-induced cytopathicity; type: functional, organism-based
[12] = system: Vesicular stomatitis virus; assay: Antiviral activity against Vesicular stomatitis virus infected in human HeLa cells assessed as inhibition of virus-induced cytopathicity; type: functional, organism-based
[13] = system: Human alphaherpesvirus 1; assay: Antiviral activity against Herpes simplex virus 1 KOS infected in HEL cells assessed as inhibition of virus-induced cytopathicity; type: functional, organism-based; conditions: Human alphaherpesvirus 1, KOS
[14] = system: Human alphaherpesvirus 1; assay: Antiviral activity against acyclovir-resistant thymidine kinase deficient Herpes simplex virus 1 KOS infected in HEL cells assessed as inhibition of virus-induced cytopathicity; type: functional, organism-based; conditions: Human alphaherpesvirus 1, KOS
[15] = system: Mammalian orthoreovirus 1; assay: Antiviral activity against Reovirus-1 infected in human HeLa cells assessed as inhibition of virus-induced cytopathicity; type: functional, organism-based; conditions: Mammalian orthoreovirus 1, HeLa
[16] = system: Human alphaherpesvirus 3; assay: Antiviral activity against thymidine kinase expressing Varicella-Zoster virus infected in HEL cells assessed as reduction in virus plaque formation; type: functional, organism-based; conditions: Human alphaherpesvirus 3, HEL
[17] = system: Punta Toro virus; assay: Antiviral activity against Punta Toro virus infected in African green monkey Vero cells assessed as inhibition of virus-induced cytopathicity; type: functional, organism-based
[18] = system: Vaccinia virus; assay: Antiviral activity against Vaccinia virus infected in HEL cells assessed as inhibition of virus-induced cytopathicity; type: functional, organism-based; conditions: Orthopoxvirus vaccinia
[19] = system: Human alphaherpesvirus 2; assay: Antiviral activity against Herpes simplex virus 2 G infected in HEL cells assessed as inhibition of virus-induced cytopathicity; type: functional, organism-based; conditions: Human alphaherpesvirus 2, strain G
[20] = system: Influenza B virus; assay: Antiviral activity against Influenza B virus infected in MDCK cells assessed as inhibition of virus-induced cytopathicity by MTS assay; type: functional, organism-based
[21] = Cytotoxicity against human HeLa cells assessed as alteration of cell morphology by microscopic analysis; type: cell-based
[22] = system: Human respirovirus 3; assay: Antiviral activity against Parainfluenza virus 3 infected in human HeLa cells assessed as inhibition of virus-induced cytopathicity; type: functional, organism-based; conditions: Human respirovirus 3, HeLa
[23] = system: Influenza B virus; assay: Antiviral activity against Influenza B virus infected in MDCK cells assessed as inhibition of virus-induced visual cytopathicity; type: functional, organism-based
[24] = system: Influenza A virus; assay: Antiviral activity against Influenza A virus H1N1 infected in MDCK cells assessed as inhibition of virus-induced visual cytopathicity; type: functional, organism-based
[25] = system: Sindbis virus; assay: Antiviral activity against Sindbis Virus infected in African green monkey Vero cells assessed as inhibition of virus-induced cytopathicity; type: functional, organism-based
[26] = system: Human betaherpesvirus 5; assay: Antiviral activity against Human cytomegalovirus Davis infected in HEL cells assessed as inhibition of virus-induced cytopathicity; type: functional, organism-based; conditions: Human betaherpesvirus 5, Davis
[27] = Cytotoxicity against HEL cells assessed as alteration of cell morphology by microscopic analysis; type: cell-based; conditions: human; how it was run: as §1
[28] = system: Human betaherpesvirus 5; assay: Antiviral activity against Human cytomegalovirus AD169 infected in HEL cells assessed as inhibition of virus-induced cytopathicity; type: functional, organism-based; conditions: Human betaherpesvirus 5, AD169, HEL

Compound	EC50 [1]	EC50 [2]	EC50 [3]	EC50 [4]	EC50 [5]	MCC [6]	EC50 [7]	EC50 [8]	MCC [9]	EC50 [10]	EC50 [11]	EC50 [12]	EC50 [13]	EC50 [14]	EC50 [15]	EC50 [16]	EC50 [17]	EC50 [18]	EC50 [19]	EC50 [20]	other results
C/C(=C\CP(=O)(N[C@@H](C)C(=O)OCc1ccccc1)Oc1cccc2ccccc12)Cn1ccc(=O)[nH]c1=O (some centres undefined)	> 100 µM	> 100 µM	> 100 µM	58.5 µM	> 100 µM	> 100 µM	> 100 µM	> 100 µM	> 100 µM	> 100 µM	> 100 µM	> 100 µM	> 100 µM	> 100 µM	> 100 µM	100 µM	> 100 µM	> 100 µM	> 100 µM	> 100 µM	MCC [21]: > 100 µM; EC50 [22]: > 100 µM; EC50 [23]: > 100 µM; EC50 [24]: > 100 µM; EC50 [25]: > 100 µM; EC50 [26]: > 100 µM; MCC [27]: > 100 µM; EC50 [28]: > 100 µM
C/C(=C\CP(=O)(N[C@@H](C)C(=O)OCc1ccccc1)Oc1cccc2ccccc12)Cn1cc(C)c(=O)[nH]c1=O (some centres undefined)	> 100 µM	> 100 µM	> 100 µM	55.3 µM	> 100 µM	> 100 µM	> 100 µM	> 100 µM	> 100 µM	> 100 µM	> 100 µM	> 100 µM	> 100 µM	> 100 µM	> 100 µM	34.2 µM	> 100 µM	> 100 µM	> 100 µM	> 100 µM	MCC [21]: > 100 µM; EC50 [22]: > 100 µM; EC50 [23]: > 100 µM; EC50 [24]: > 100 µM; EC50 [25]: > 100 µM; EC50 [26]: > 100 µM; MCC [27]: > 100 µM; EC50 [28]: > 100 µM
C/C(=C\CP(=O)(N[C@@H](C)C(=O)OC(C)C)Oc1cccc2ccccc12)Cn1ccc(=O)[nH]c1=O (some centres undefined)	> 100 µM	> 100 µM	> 100 µM	> 100 µM	> 100 µM	> 100 µM	> 100 µM	> 100 µM	> 100 µM	> 100 µM	> 100 µM	> 100 µM	> 100 µM	> 100 µM	> 100 µM	20 µM	> 100 µM	> 100 µM	> 100 µM	> 100 µM	MCC [21]: > 100 µM; EC50 [22]: > 100 µM; EC50 [23]: > 100 µM; EC50 [24]: > 100 µM; EC50 [25]: > 100 µM; EC50 [26]: > 100 µM; MCC [27]: > 100 µM; EC50 [28]: > 100 µM

Source: ChEMBL document CHEMBL4118253, “Expedient synthesis and biological evaluation of alkenyl acyclic nucleoside phosphonate prodrugs” (Bioorg Med Chem, 2018)
